Assay outcomes (PubChem)
A selection: hits, their analogues and other compounds. The true share with any hit is near 2.2%.
CendR NRP1 mod = modulators of CendR peptide binding to human neuropilin-1 | O14786 | FAM-RPARPAR peptide binding to NRP-1, fluorescence polarization | inhibition, % at 25 µM | 0.85% of 360,000 active;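 active = inhibition or corrected inhibition above about 18%, plus a signal ratio from 0.5 to 1.5, limit read from the data, passing the limit was not always enough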
Granule exo inh = blocks lytic granule exocytosis; inhibition, % at 10 µM; 0.66% of 360,000 active; TALL-104 LAMP-1 surface exposure, flow cytometry; cells stimulated with thapsigargin and PMA;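 active = inhibition above about 55%, limit read from the data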
V-ATPase pHluor = yeast V-ATPase proton transport regulation by pHLuorin; AID 504577; 0.37% of 350,000 active; S. cerevisiae, pHLuorin cytosolic pH fluorescence; response, % at 10 µM; in the data active = response mostly above about 7.3%, no sharp cut-off; inactive = mostly below about 5.4%; note: actives read high
ASAP1 GAP inh = ASAP1 ArfGAP inhibition; Q9ULH1; 0.19% of 360,000 active; ASAP1-stimulated ARF1 GTP hydrolysis, GDP FP detection; inhibition, % at 16.5 µM; in the data active = inhibition above about 25%
Target sequence (Q9ULH1 325-724 limits assumed): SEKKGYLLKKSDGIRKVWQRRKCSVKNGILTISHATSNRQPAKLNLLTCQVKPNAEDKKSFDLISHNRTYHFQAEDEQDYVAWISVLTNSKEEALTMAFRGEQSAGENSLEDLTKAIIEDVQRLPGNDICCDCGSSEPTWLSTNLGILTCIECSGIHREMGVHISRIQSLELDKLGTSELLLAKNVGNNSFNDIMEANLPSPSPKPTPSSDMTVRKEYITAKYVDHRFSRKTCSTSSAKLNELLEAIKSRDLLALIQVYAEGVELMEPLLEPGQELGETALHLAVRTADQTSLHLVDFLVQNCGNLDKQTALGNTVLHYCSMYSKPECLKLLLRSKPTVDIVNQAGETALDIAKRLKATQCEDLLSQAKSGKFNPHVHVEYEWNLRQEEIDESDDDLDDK
ARFGAP1 inhibitor = inhibits rat ARF GTPase activating protein 1; Arfgap1-stimulated ARF1 GTP hydrolysis, GDP FP detection; Q62848; 0.26% of 360,000 active; inhibition, % at 16.5 µM;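 active = inhibition above a per-plate limit, mean inhibition of low control wells plus 3 SD, cut at about 25% in these data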
Target sequence (Q62848 1-136 limits assumed): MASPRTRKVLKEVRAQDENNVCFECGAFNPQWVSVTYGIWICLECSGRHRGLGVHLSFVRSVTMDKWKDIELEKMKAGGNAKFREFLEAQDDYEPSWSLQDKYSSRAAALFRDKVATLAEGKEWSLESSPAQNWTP
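system = rat Arfgap1 catalytic domain, aa 1-136 | technique = FP, GDP Alexa 633 tracer displaced from anti-GDP antibody, 620/688 nm | compound = one concentration, 16.5 µM, DMSO 1.26% | medium = HEPES-based buffer, pH 7.5 | timing = compound-enzyme preincubation 20 min, reaction 120 min, detection 60 min, 25 °C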
A number is an active result; n = inactive; x = no result given.

SMILES	CendR NRP1 mod	Granule exo inh	V-ATPase pHluor	ASAP1 GAP inh	ARFGAP1 inhibitor
C=C(C)Cn1c(SCC(=O)O)nnc1-c1ccccc1	28	n	n	n	n
COc1ccc(CNC(=O)COC(=O)c2ccc(OCc3c(C)noc3C)cc2)cc1OC	n	n	n	n	n
O=C(NCCN1CCOCC1)C(=O)NCC1CCCO1 (configuration not stated)	38	n	n	n	n
COc1ccc(Cl)cc1N1C(=O)c2cccnc2C1=O	n	n	18	n	n
CC(C)(C)CC(=O)Nc1ccc(C(N)=O)cc1	26	n	n	n	n
Cn1c(SCC(=O)c2ccc(F)cc2)ncc(C(=O)Nc2ccccc2)c1=O	27	n	n	n	n
Oc1ccccc1-c1ccn[nH]1	32	n	n	n	n
O=C(N/N=C/C=C\c1cccc([N+](=O)[O-])c1)c1ccccn1	27.7	n	n	n	n
Cc1ccc(C)c(S(=O)(=O)N2CCN(C(=O)Cc3c(F)cccc3Cl)CC2)c1	n	n	n	n	n
O=C(NCCN1CCCCC1)Nc1ccc(F)cc1F	n	n	n	n	n
O=C(CCC(=O)N1CCCc2ccccc21)N1CCN(S(=O)(=O)c2ccccc2)CC1	28	n	n	n	n
O=C(COc1ccc(Br)cc1CO)Nc1ccc(S(=O)(=O)N2CCCC2)cc1	n	n	n	n	n
CC1CCCCC1NC(=O)c1cccc(S(=O)(=O)N2CCN(Cc3ccccc3)CC2)c1 (configuration not stated)	n	n	n	n	n
O=C(N[C@@H](Cc1cccnc1)C(=O)N1CCC[C@H]1C(=O)NC1CCCC1)C1CCCC1	x	x	x	n	n
COC(=O)C(NNc1ccccc1C)(NC(=O)c1ccc(F)cc1)C(F)(F)F (configuration not stated)	n	n	8.7	n	n
CCOC(=O)c1sc2ncn(C(C)C(=O)OC)c(=O)c2c1C (configuration not stated)	n	n	n	n	n
COCCN(C(=O)COC(=O)c1sccc1C)c1c(N)n(Cc2ccccc2)c(=O)[nH]c1=O	n	n	n	n	n
CCNC(=S)Nc1ccc2ncoc2c1	n	n	n	n	n
Cc1ccc(CCNC(=O)CCNS(=O)(=O)c2ccc3c(c2)c(=O)n(C)c(=O)n3C)cc1	n	n	20	n	n
O=C(O)C1=C[C@H](c2ccc3c(c2)OCO3)C[C@H](OCCCCO)O1	n	n	n	n	n
COc1ccc(CN2C(=O)c3ccccc3C2=O)cc1C(=O)Nc1ccccc1N1CCOCC1	32	n	n	n	n
COC(=O)[C@]12C[C@H](CC(=O)N3CCCC3)C(=O)N(Cc3ccc4c(c3)OCO4)C1=C[C@H](C(C)(C)C)O[C@@H]2C	x	x	x	n	n
Cc1ccc(C)c(NC(=O)C(=O)NCCCN2CCOCC2)c1	33.3	n	n	n	n
CCOc1ccc(/C(O)=C2/C(=O)C(=O)N(c3ccccn3)C2c2ccc(F)cc2)c(C)c1 (configuration not stated)	n	n	n	n	n
Cc1ccc(C)c(S(=O)(=O)N2CCN(C(=O)CSc3ccccc3F)CC2)c1	24	n	n	n	n
SMILES	CendR NRP1 mod	Granule exo inh	V-ATPase pHluor	ASAP1 GAP inh	ARFGAP1 inhibitor
CCOC(=O)c1c(NC(=O)OC)sc(C(=O)N(C)C)c1C	n	n	n	n	n
N#CCC(=O)N/N=C/c1c(-c2ccccc2)n(-c2ccccc2)c2ccccc12	n	94	n	n	n
CC1C(=O)N(Cc2ccccc2F)c2ccccc2N1C(=O)c1c(F)cccc1F (configuration not stated)	n	n	n	n	n
O=[N+]([O-])c1ccc(NN=CC2CCCCCC2)c([N+](=O)[O-])c1	n	n	x	n	n
Cc1nc(-c2ccccc2)sc1C(=O)CSc1ccccc1	28	n	n	n	n
O=[N+]([O-])c1ccc(/C=N/Nc2ncccc2[N+](=O)[O-])s1	n	n	n	n	n
Cc1nc(CSc2ccc(Br)cc2)cs1	20	n	n	n	n
NC(=S)N/N=C\c1c2ccccc2cc2ccccc12	n	64.6	n	n	n
O=C(Nc1ccnn1C1CCN(Cc2cccc(OCCO)c2)CC1)C1CCOC1 (configuration not stated)	n	n	n	n	n
C=CCN=C1NC(CCc2ccccc2)C(C(=O)OC)=C(C)N1Cc1ccccc1C(F)(F)F (configuration not stated)	x	x	x	n	n
COc1cc(NC(=O)c2ccccc2)ccc1NC(=O)Cc1ccccc1	n	n	n	n	n
O=C(Cn1nnc(N2CCOCC2)n1)NN=Cc1ccccc1Cl	x	x	x	n	n
Cc1ccc(CSCC(=O)N(CCC(C)C)c2c(N)n(Cc3ccccc3)c(=O)[nH]c2=O)cc1	n	n	n	n	n
CCCCN1CC[C@H]2C=CC[C@@H](C(=O)Nc3ccccc3)[C@H]2C1=O	32	n	n	n	n
CC(C)(C)OC(=O)NCCCC[C@H](NC(=O)c1[nH]cnc1C(=O)Nc1ccccc1)C(=O)OC(C)(C)C	20.8	n	n	n	n
CCc1onc(C)c1C(=O)Nc1cc(C)ccc1OC	34	n	n	n	n
CCOc1ccc(CC2S/C(=N/c3ccccn3)NC2=O)cc1 (configuration not stated)	n	n	n	n	n
CC1(C)O[C@@H]2[C@H](O1)[C@@H](CO)O[C@H]2n1cnc2c(=O)[nH]cnc21	26	n	n	n	n
COc1ccccc1OCC(=O)NCC1CCCN(C(=O)c2ccccc2SC)C1 (configuration not stated)	n	n	n	n	n
CCCCn1nnc(NC(=O)c2sc3cc(Cl)ccc3c2Cl)n1	n	n	n	n	n
Cc1[nH]c2ccccc2c1C(=O)CSc1n[nH]c(N)n1	n	n	13	n	n
CCC/C(=C1/c2ccccc2C(=O)N1c1ccccc1)c1c(C)noc1C	x	x	x	n	n
CCN1CCN(c2ncnc3scc(-c4ccc(C)c(C)c4)c23)CC1	n	82.3	n	n	n
COc1ccc(NC(=O)Nc2cccc(C(F)(F)F)c2)cn1	28.0	n	n	n	n
CCCCc1c(-c2ccccc2OC)ncn1Cc1cccc(OC)c1	x	x	x	n	n
CC1CCCN(C(C(=O)Nc2ccc3c(c2)OCCO3)c2ccccc2)C1 (configuration not stated)	n	n	n	n	n
c1ccc(-c2nc3ccccc3nc2-c2ccc(CN3CCC4(CC3)CNc3ccccc34)cc2)cc1	x	x	x	n	n
CC(CCC(C)C(C)(C)C)[C@@H]1CC[C@H]2C3C[C@H](OS(O)(=S)=S)[C@H]4C[C@H](OS(O)(=S)=S)[C@@H](OS(O)(=S)=S)C[C@]4(C)[C@H]3CC[C@]12C (some centres not stated) (tested in a mixture with another compound)	35.9	n	n	x	x
Cc1ccc(NC(=O)CNC(=O)c2ccco2)c(Cl)c1	n	n	n	n	n
CNc1cncc(-c2ccccc2NC(C)=O)n1	32.3	n	x	n	n
